CASP6 VEID inh = caspase-6 (human) enzyme inhibition. P55212. purified caspase-6, Z-VEID-R110 cleavage fluorescence. inhibition, % at 12.5 µM. 350,000 tested, 0.53% active. AID 686996;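 active = mean inhibition across replicates at least about 35%, with every replicate also reaching that limit, limit read from the data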;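 also: 0% = median of neutral control wells and 100% = no fluorescence left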
Target sequence (P55212 24-179 limits assumed): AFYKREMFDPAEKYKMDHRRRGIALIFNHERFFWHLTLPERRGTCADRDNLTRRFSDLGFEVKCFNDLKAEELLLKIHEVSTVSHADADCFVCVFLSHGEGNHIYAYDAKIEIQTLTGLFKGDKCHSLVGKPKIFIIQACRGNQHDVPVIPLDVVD
Target sequence (P55212 194-293 limits assumed): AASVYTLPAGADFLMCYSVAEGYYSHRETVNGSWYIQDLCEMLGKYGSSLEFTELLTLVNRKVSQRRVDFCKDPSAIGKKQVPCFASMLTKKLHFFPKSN
FN deposit inh = fibronectin deposition inhibition; AH1F fibroblasts, Alexa488-fibronectin deposition fluorescence, overnight; inhibition, % at 12.6 µM; 350,000 tested, 0.086% active; AID 743247;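 active = mean inhibition across replicates of 30% or more, regardless of how many single replicates reach that level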;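 also: positive control wells lacked labelled fibronectin entirely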
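Material: AH1F fibroblasts assembling fluorescent fibronectin matrix; amount: 10000 AH1F cells/well; medium: DMEM, 2% serum; reagent: Alexa488-fibronectin, 24 nM final in well; dosing: single compound dose, delivered by pin transfer; incubation: 1 h adhesion, overnight exposure; detection: fluorescence after three HBSS washes, excitation 485 nm, emission 525 nm; measure: fibronectin deposition inhibition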
DENV2 CPE = inhibitors of DENV2 cytopathic effect; DENV2-infected cells, cytopathic effect rescue, plate reader; CPE inhibition, % at 9.99 µM; 350,000 tested, 1.7% active; in the data active = CPE inhibition above about 20%, passing the limit was not always enough; tested in BHK-21 cells;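 also: 0% = median of neutral control wells and 100% = median of positive control wells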
XiGFP reactiv = reactivates the inactive X chromosome in mouse fibroblasts | activation, % at 7.58 µM | 360,000 tested, 0.055% active | XiGFP mouse fibroblasts, % GFP-positive cells imaging, 3 d; cells co-treated with 5-aza-dC sensitizer; scaled so ellipticine positive control = 100%;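 active = mean normalized replicate activation at least 10% and every replicate at or above 10%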;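 also: 0% = median of on-plate neutral control wells and 100% = ellipticine 6 µM median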
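System: SV40-immortalized XiGFP fibroblast cells, line 68-5-11 / Incubation: 3-day compound exposure, then 15 min fixation at room temperature / Compound: single concentration per compound, delivered by pin transfer / Buffer or medium: DMEM plus 5-aza-dC sensitizer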
An asterisk follows results filed as active; / = no result given. Compounds with a hit are over-represented: about 2% of the library has one in this group of screens.

SMILES | CASP6 VEID inh | FN deposit inh | DENV2 CPE | XiGFP reactiv
COCC(=O)Nc1ccc2c(c1)OC[C@H](C)N(Cc1cccc(F)c1)C[C@H](C)[C@@H](OC)CN(C)C2=O | 1 | -1 | 25* | 0
COc1ccccc1NC(=O)Nc1ccc2c(c1)C(=O)N(C)C[C@@H](OC)[C@H](C)CN(Cc1ccccc1Cl)[C@H](C)CO2 | 0 | -8 | 28* | 0
CCC(=O)Nc1ccc2c(c1)C(=O)N(C)C[C@H](OC)[C@H](C)CN(Cc1ccccc1OC)[C@@H](C)CO2 | 2 | 2 | 22* | 2
CO[C@H]1CN(C)C(=O)c2ccc(NC(C)=O)cc2OC[C@H](C)N(Cc2cc(F)ccc2F)C[C@@H]1C | 10 | 18 | 32* | 0
C[C@H]1CN([C@@H](C)CO)C(=O)c2cccc(NC(=O)Nc3ccccc3)c2O[C@@H]1CN(C)CC1CC1 | 2 | 0 | 4 | -1
C[C@H]1CCCCO[C@H](CN(C)C(=O)C2CCCCC2)[C@@H](C)CN([C@@H](C)CO)C(=O)c2cc(NS(=O)(=O)c3ccc(Cl)cc3)ccc2O1 | -1 | -15 | -7 | 1
COc1ccc(NC(=O)Nc2ccc3c(c2)C(=O)N([C@@H](C)CO)C[C@H](C)[C@@H](CN(C)C(=O)Nc2c(C)noc2C)OCCCC[C@H](C)O3)cc1 | 2 | 7 | 7 | 0
CCC(=O)Nc1ccc2c(c1)C(=O)N(C)C[C@@H](OC)[C@H](C)CN(Cc1ccccc1)[C@@H](C)CO2 | 1 | 0 | 37* | 0
C[C@@H]1CN([C@H](C)CO)C(=O)CCCn2cc(nn2)CO[C@@H]1CN(C)S(=O)(=O)c1ccc(Cl)cc1 | 0 | 6 | 9 | 0
COCC(=O)Nc1ccc2c(c1)C(=O)N(C)C[C@@H](OC)[C@@H](C)CN(Cc1cccc(F)c1)[C@H](C)CO2 | 0 | -4 | -7 | 0
C[C@@H]1CCCCO[C@H](CN(C)S(C)(=O)=O)[C@@H](C)CN([C@H](C)CO)C(=O)c2cc(NC(=O)Nc3ccc(C(F)(F)F)cc3)ccc2O1 | -2 | / | -2 | -1
COCC(=O)Nc1ccc2c(c1)C(=O)N(C)C[C@H](OC)[C@@H](C)CN(Cc1ccccc1)[C@@H](C)CO2 | -8 | 11 | 26* | 0
CO[C@H]1CN(C)C(=O)c2ccc(NC(C)=O)cc2OC[C@@H](C)N(Cc2cc(F)ccc2F)C[C@H]1C | 0 | -7 | 0 | 0
C[C@@H]1CCCCO[C@@H](CN(C)S(=O)(=O)c2ccc(F)cc2)[C@@H](C)CN([C@H](C)CO)C(=O)c2cc(NC(=O)Nc3ccc(C(F)(F)F)cc3)ccc2O1 | -4 | -6 | 88* | 0
COc1ccccc1CN1C[C@@H](C)[C@H](OC)CN(C)C(=O)c2cc(NC(=O)Nc3ccccc3OC)ccc2OC[C@H]1C | 2 | 9 | -1 | 0
COCC(=O)Nc1ccc2c(c1)C(=O)N(C)C[C@@H](OC)[C@H](C)CN(Cc1ccccc1)[C@@H](C)CO2 | -2 | 3 | -12 | 1
Cc1ccc(S(=O)(=O)N(C)C[C@H]2OCCCC[C@H](C)Oc3ccc(NC(=O)Nc4ccc(C(F)(F)F)cc4)cc3C(=O)N([C@H](C)CO)C[C@@H]2C)cc1 | 1 | -3 | 55* | 0
CCC(=O)Nc1ccc2c(c1)OC[C@@H](C)N(Cc1cccnc1)C[C@H](C)[C@@H](OC)CN(C)C2=O | 2 | -11 | 48* | 0
Cc1ccc(S(=O)(=O)N(C)C[C@@H]2OCCCC[C@H](C)Oc3ccc(NC(=O)C4CCCCC4)cc3C(=O)N([C@H](C)CO)C[C@@H]2C)cc1 | / | / | 24* | -1
C[C@@H]1CCCCO[C@H](CN(C)S(=O)(=O)c2ccc(Cl)cc2)[C@@H](C)CN([C@@H](C)CO)C(=O)c2cc(NC(=O)Nc3ccc(F)cc3)ccc2O1 | -1 | 2 | 23* | 0
Cc1ccc(S(=O)(=O)N(C)C[C@@H]2OCCCC[C@H](C)Oc3ccc(NC(=O)Nc4ccc(C(F)(F)F)cc4)cc3C(=O)N([C@H](C)CO)C[C@@H]2C)cc1 | 1 | -16 | 23* | 0
C[C@@H]1CCCCO[C@@H](CN(C)S(C)(=O)=O)[C@H](C)CN([C@@H](C)CO)C(=O)c2cc(NC(=O)Nc3ccc(C(F)(F)F)cc3)ccc2O1 | -3 | / | 57* | -1
Cc1ccc(S(=O)(=O)N(C)C[C@@H]2OCCCC[C@@H](C)Oc3ccc(NC(=O)Nc4ccc(C(F)(F)F)cc4)cc3C(=O)N([C@@H](C)CO)C[C@H]2C)cc1 | 0 | -11 | 53* | 0
C[C@@H]1CCCCO[C@@H](CN(C)S(=O)(=O)c2ccc(F)cc2)[C@H](C)CN([C@@H](C)CO)C(=O)c2cc(NC(=O)Nc3ccc(C(F)(F)F)cc3)ccc2O1 | 0 | -13 | 2 | 0
CO[C@H]1CN(C)C(=O)c2cc(NC(=O)C3CCC3)ccc2OC[C@H](C)N(Cc2ccncc2)C[C@@H]1C | 1 | 0 | -2 | 0
SMILES | CASP6 VEID inh | FN deposit inh | DENV2 CPE | XiGFP reactiv
COc1ccc(S(=O)(=O)N(C)C[C@@H]2OCCCC[C@@H](C)Oc3ccc(NC(=O)Nc4ccc(C(F)(F)F)cc4)cc3C(=O)N([C@H](C)CO)C[C@H]2C)cc1 | 1 | / | 22* | 0
CC(=O)N(C)C[C@H]1Oc2ncc(/C=C/c3ccccc3)cc2C(=O)N([C@H](C)CO)C[C@@H]1C | 1 | 5 | 0 | 0
COc1ccc(S(=O)(=O)N(C)C[C@H]2OCCCC[C@@H](C)Oc3ccc(NC(=O)Nc4ccc(C(F)(F)F)cc4)cc3C(=O)N([C@H](C)CO)C[C@@H]2C)cc1 | -2 | -4 | -11 | 0
CO[C@@H]1CN(C)C(=O)c2cc(NC(=O)C3CCC3)ccc2OC[C@@H](C)N(Cc2ccncc2)C[C@@H]1C | 1 | -4 | 41* | 0
CCC(=O)Nc1ccc2c(c1)C(=O)N(C)C[C@@H](OC)[C@@H](C)CN(Cc1ccccc1)[C@H](C)CO2 | 2 | 1 | 5 | 0
COCC(=O)Nc1ccc2c(c1)OC[C@H](C)N(Cc1ccccc1OC)C[C@H](C)[C@@H](OC)CN(C)C2=O | 1 | -3 | 22* | 0
CCCN1C[C@H](C)[C@@H](OC)CN(C)C(=O)c2ccc(NC(=O)c3cccc(OC)c3)cc2OC[C@@H]1C | / | 17 | / | 0
COc1ccc(NC(=O)Nc2ccc3c(c2)CC(=O)N([C@H](C)CO)C[C@H](C)[C@@H](CN(C)C)O3)cc1 | -3 | -3 | -2 | -1
CCC(=O)Nc1ccc2c(c1)C(=O)N(C)C[C@H](OC)[C@H](C)CN(Cc1ccccc1OC)[C@H](C)CO2 | 2 | 3 | -5 | 0
O=C(N/N=C/c1ccoc1)c1cc(O)cc(O)c1 | 74* | / | 1 | 0
COc1ccc(CN2C[C@H](C)[C@H](OC)CN(C)C(=O)c3cc(NC(=O)c4nc5ccccc5s4)ccc3OC[C@@H]2C)cc1 | 0 | 5 | 22* | 0
